Laboratory results reported in ChEMBL document CHEMBL1165861, “Synthesis and biological evaluation of some pyrazolylpyrazolines as anti-inflammatory-antimicrobial agents” (2010).
In brackets after ≈: the same amount, converted by molar mass.

Legend:
Escherichia coli [1] = experiment: Antimicrobial activity against Escherichia coli MTCC 51 at 4 mg/ml after 24 hrs by agar diffusion method; assay type: functional; conditions: MTCC 51, 24 h, read-out: DIZ
Summary of the method: (§1)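 Agar well diffusion: seeded agar plates swabbed with inoculum and left 15 min for adsorption, then 8 mm wells bored and loaded. Incubation 37 °C for 24 h. Inhibition zone diameter measured in mm with a zone reader. DMSO medium served as negative control and ciprofloxacin as positive control. Triplicates.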

Rattus norvegicus [2] = experiment: Antiinflammatory activity in Wistar albino rat assessed as inhibition of carrageenan-induced paw edema at 50 mg/kg, po administered 30 mins before carrageenan challenge measured after 60 mins relative to control; assay type: functional
Summary of the method: (§2)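 Male Wistar albino rats (200–250 g) in groups of six, food withdrawn 12 h before and during the test. Compounds were dosed orally at 50 mg/kg; controls received tween 80 (95:5). After 30 min, 0.1 mL of 1% w/v carrageenan in saline was injected subplantar into the left hind paw. Plethysmometer volumes were taken initially and at 30–120 min. AI% is relative to control, mean ± SEM, ANOVA.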

Pseudomonas aeruginosa [3] = experiment: Antimicrobial activity against Pseudomonas aeruginosa MTCC 741 at 4 mg/ml after 24 hrs by agar diffusion method; assay type: functional; conditions: MTCC 741, 24 h, read-out: DIZ; summary of the method: as §1
Rattus norvegicus [4] = experiment: Antiinflammatory activity in Wistar albino rat assessed as inhibition of carrageenan-induced paw edema at 50 mg/kg, po administered 30 mins before carrageenan challenge measured after 90 mins relative to control; assay type: functional; summary of the method: as §2
Rattus norvegicus [5] = experiment: Antiinflammatory activity in Wistar albino rat assessed as inhibition of carrageenan-induced paw edema at 50 mg/kg, po administered 30 mins before carrageenan challenge measured after 30 mins relative to control; assay type: functional; summary of the method: as §2
Pseudomonas aeruginosa [6] = experiment: Antimicrobial activity against Pseudomonas aeruginosa MTCC 741 after 24 hrs by broth microdilution assay; assay type: functional; conditions: MTCC 741, 24 h
Summary of the method: (§3)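 MIC was determined by microplate dilution (microdilution) in Müller–Hinton broth, with ciprofloxacin as the reference drug.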

Staphylococcus aureus [7] = experiment: Antimicrobial activity against Staphylococcus aureus MTCC 3160 after 24 hrs by broth microdilution assay; assay type: functional; conditions: MTCC 3160, 24 h; summary of the method: as §3
Staphylococcus aureus [8] = experiment: Antimicrobial activity against Staphylococcus aureus MTCC 3160 at 4 mg/ml after 24 hrs by agar diffusion method; assay type: functional; conditions: MTCC 3160, 24 h, read-out: DIZ; summary of the method: as §1
Bacillus subtilis [9] = experiment: Antimicrobial activity against Bacillus subtilis MTCC 121 at 4 mg/ml after 24 hrs by agar diffusion method; assay type: functional; conditions: MTCC 121, 24 h, read-out: DIZ; summary of the method: as §1
Bacillus subtilis [10] = experiment: Antimicrobial activity against Bacillus subtilis MTCC 121 after 24 hrs by broth microdilution assay; assay type: functional; conditions: MTCC 121, 24 h; summary of the method: as §3
Escherichia coli [11] = experiment: Antimicrobial activity against Escherichia coli MTCC 51 after 24 hrs by broth microdilution assay; assay type: functional; conditions: MTCC 51, 24 h; summary of the method: as §3
Rattus norvegicus [12] = experiment: Antiinflammatory activity in Wistar albino rat assessed as inhibition of carrageenan-induced paw edema at 50 mg/kg, po administered 30 mins before carrageenan challenge measured after 120 mins relative to control; assay type: functional; summary of the method: as §2
Rattus norvegicus [13] = species on record: Rattus norvegicus; experiment: animal or person; conditions: Wistar albino, po, read-out: INH
Rattus norvegicus [14] = species on record: Rattus norvegicus; experiment: animal or person; conditions: Wistar albino, po, read-out: INH; remark: listed apart in the source
Rattus norvegicus [15] = species on record: Rattus norvegicus; experiment: animal or person; conditions: Wistar albino, po, read-out: INH; remark: listed apart in the source
Rattus norvegicus [16] = species on record: Rattus norvegicus; experiment: animal or person; conditions: Wistar albino, po, read-out: INH; remark: listed apart in the source

Compound	MIC (Pseudomonas aeruginosa [6]) [µg/mL]	MIC (Staphylococcus aureus [7]) [µg/mL]	MIC (Bacillus subtilis [10]) [µg/mL]	MIC (Escherichia coli [11]) [µg/mL]	zone of inhibition at 4000 µg/mL (Escherichia coli [1]) [mm]	inhibition in vivo at 50 mg/kg (Rattus norvegicus [2]) [%]	zone of inhibition at 4000 µg/mL (Pseudomonas aeruginosa [3]) [mm]	inhibition in vivo at 50 mg/kg (Rattus norvegicus [4]) [%]	inhibition in vivo at 50 mg/kg (Rattus norvegicus [5]) [%]	zone of inhibition at 4000 µg/mL (Staphylococcus aureus [8]) [mm]	zone of inhibition at 4000 µg/mL (Bacillus subtilis [9]) [mm]	inhibition in vivo at 50 mg/kg (Rattus norvegicus [12]) [%]	inhibition in vivo at 4 mg/kg (Rattus norvegicus [13]) [%]	inhibition in vivo at 4 mg/kg (Rattus norvegicus [14]) [%]	inhibition in vivo at 4 mg/kg (Rattus norvegicus [15]) [%]	inhibition in vivo at 4 mg/kg (Rattus norvegicus [16]) [%]
Cc1ccc(C2=NN(c3ccc(S(N)(=O)=O)cc3)C(c3cn(-c4ccccc4)nc3-c3ccc(C)cc3)C2)cc1 (stereo not drawn)	128 (≈ 234 µM)	32 (≈ 58.4 µM)	64 (≈ 117 µM)	64 (≈ 117 µM)	10.7	19	9.33	16	18	16.7	10.7	9	–	–	–	–
NS(=O)(=O)c1ccc(N2N=C(c3ccc(F)cc3)CC2c2cn(-c3ccccc3)nc2-c2ccc(Br)cc2)cc1 (stereo not drawn)	128 (≈ 208 µM)	64 (≈ 104 µM)	64 (≈ 104 µM)	128 (≈ 208 µM)	9.33	26	9.33	17	13	10	11	15	–	–	–	–
NS(=O)(=O)c1ccc(N2N=C(c3ccc(F)cc3)CC2c2cn(-c3ccccc3)nc2-c2ccc(F)cc2)cc1 (stereo not drawn)	32 (≈ 57.6 µM)	16 (≈ 28.8 µM)	16 (≈ 28.8 µM)	32 (≈ 57.6 µM)	10.7	8	19.3	16	18	21	10.7	9	–	–	–	–
NS(=O)(=O)c1ccc(N2N=C(c3ccccc3)CC2c2cn(-c3ccccc3)nc2-c2ccc(F)cc2)cc1 (stereo not drawn)	32 (≈ 59.5 µM)	16 (≈ 29.8 µM)	16 (≈ 29.8 µM)	32 (≈ 59.5 µM)	17.3	14	17.3	22	18	23.3	11.7	23	–	–	–	–
Cc1ccc(C2=NN(c3ccc(S(N)(=O)=O)cc3)C(c3cn(-c4ccccc4)nc3-c3ccccc3)C2)cc1 (stereo not drawn)	64 (≈ 120 µM)	32 (≈ 60 µM)	32 (≈ 60 µM)	64 (≈ 120 µM)	11.7	17	11.7	27	5	16.3	17	26	–	–	–	–
NS(=O)(=O)c1ccc(N2N=C(c3ccccc3)CC2c2cn(-c3ccccc3)nc2-c2ccccc2)cc1 (stereo not drawn)	64 (≈ 123 µM)	32 (≈ 61.6 µM)	32 (≈ 61.6 µM)	64 (≈ 123 µM)	11.7	4	10.7	10	5	17.7	18.7	1	–	–	–	–
O=C(O)c1cn(C2CC2)c2cc(N3CCNCC3)c(F)cc2c1=O [CIPROFLOXACIN]	4 (≈ 12.1 µM)	2 (≈ 6.04 µM)	2 (≈ 6.04 µM)	–	28.6	–	28	–	–	32.6	29.2	–	–	–	–	–
CS(=O)(=O)Nc1ccc([N+](=O)[O-])cc1Oc1ccccc1 [NIMESULIDE]	–	–	–	–	–	–	–	–	–	–	–	–	37	43	36	45

Further compounds by falling MIC (Pseudomonas aeruginosa [6]), results first:

MIC (Pseudomonas aeruginosa [6]) [µg/mL]	MIC (Staphylococcus aureus [7]) [µg/mL]	MIC (Bacillus subtilis [10]) [µg/mL]	MIC (Escherichia coli [11]) [µg/mL]	Compound	zone of inhibition at 4000 µg/mL (Escherichia coli [1]) [mm]	inhibition in vivo at 50 mg/kg (Rattus norvegicus [2]) [%]	zone of inhibition at 4000 µg/mL (Pseudomonas aeruginosa [3]) [mm]	inhibition in vivo at 50 mg/kg (Rattus norvegicus [4]) [%]	inhibition in vivo at 50 mg/kg (Rattus norvegicus [5]) [%]	zone of inhibition at 4000 µg/mL (Staphylococcus aureus [8]) [mm]	zone of inhibition at 4000 µg/mL (Bacillus subtilis [9]) [mm]	inhibition in vivo at 50 mg/kg (Rattus norvegicus [12]) [%]	inhibition in vivo at 4 mg/kg (Rattus norvegicus [13]) [%]	inhibition in vivo at 4 mg/kg (Rattus norvegicus [14]) [%]	inhibition in vivo at 4 mg/kg (Rattus norvegicus [15]) [%]	inhibition in vivo at 4 mg/kg (Rattus norvegicus [16]) [%]
128 (≈ 214 µM)	32 (≈ 53.5 µM)	64 (≈ 107 µM)	64 (≈ 107 µM)	NS(=O)(=O)c1ccc(N2N=C(c3ccc(Br)cc3)CC2c2cn(-c3ccccc3)nc2-c2ccccc2)cc1 (stereo not drawn)	11.7	23	9.66	22	7	17	11.3	23	–	–	–	–
128 (≈ 240 µM)	32 (≈ 60 µM)	64 (≈ 120 µM)	64 (≈ 120 µM)	Cc1ccc(-c2nn(-c3ccccc3)cc2C2CC(c3ccccc3)=NN2c2ccc(S(N)(=O)=O)cc2)cc1 (stereo not drawn)	11.7	14	9.33	22	18	16	11	16	–	–	–	–
64 (≈ 116 µM)	32 (≈ 58 µM)	32 (≈ 58 µM)	64 (≈ 116 µM)	Cc1ccc(-c2nn(-c3ccccc3)cc2C2CC(c3ccc(F)cc3)=NN2c2ccc(S(N)(=O)=O)cc2)cc1 (stereo not drawn)	11.7	43	11	34	30	16.7	16.3	32	–	–	–	–
32 (≈ 53.5 µM)	8 (≈ 13.4 µM)	8 (≈ 13.4 µM)	32 (≈ 53.5 µM)	NS(=O)(=O)c1ccc(N2N=C(c3ccccc3)CC2c2cn(-c3ccccc3)nc2-c2ccc(Br)cc2)cc1 (stereo not drawn)	17.3	26	17.3	38	16	24	23.7	32	–	–	–	–
32 (≈ 59.5 µM)	8 (≈ 14.9 µM)	8 (≈ 14.9 µM)	16 (≈ 29.8 µM)	NS(=O)(=O)c1ccc(N2N=C(c3ccc(F)cc3)CC2c2cn(-c3ccccc3)nc2-c2ccccc2)cc1 (stereo not drawn)	21.7	25	17.7	23	22	23.7	23.3	15	–	–	–	–
